# Key:
# [1] = biological target: T1, 15F3 of Fn (Rattus norvegicus, UniProt P04937); assay: Intrinsic Trp fluorescence quenching titration of 15F3; type: binding
# T1 sequence (P04937 2193-2286 limits assumed): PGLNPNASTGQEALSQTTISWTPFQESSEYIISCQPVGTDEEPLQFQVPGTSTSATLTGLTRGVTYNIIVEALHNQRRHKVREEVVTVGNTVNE
# Method in brief: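 Titration of the rat Fn 15th type III module (1 μM) with varied test peptide concentrations; intrinsic Trp emission spectra recorded after 5 min. Intensity at 350 nm was fitted to derive KD. Data were corrected for dilution and inner-filter effect.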
# [2] = biological target: T1, 15F3 of Fn; assay: Stopped-flow binding kinetics with 15F3; details: 25 °C
# Method in brief: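 Rat Fn 15th type III module (1 μM) in PBS was rapidly mixed with test peptide (25–400 μM, at least 25-fold excess for pseudo-first-order conditions). Trp emission above 320 nm (295 nm excitation, 320 nm cut-off filter) was recorded at 25 °C, 1000 points per trace. Averaged traces were fitted single-exponentially for kobs; kobs versus peptide concentration gave kon and koff. Three experiments were averaged.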
substance,measurement,setting,value
LIPAD,affinity for 15F3,[1],moderate affinity
same,binding kinetics to 15F3,[2],slow binding kinetics
